According to publication PMC7034990 (Science Advances, 2020):

Experiments:
CFBE41o− cells = test: Cell viability panel; type: cell-based; conditions: 24 hr, positive controls celastrol or cytochalasin D
In short: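 CFBE41o− cells. Proliferation: 5000 cells/well; after 24 h, test compound at several concentrations or DMSO; tracked 24 h by high-content imaging. MTT: 50,000 cells/well; treated 24 h after plating; next day MTT 0.5 mg/ml final, 3 h at 37°C; absorbance at 560 nm. Cell death: 50,000 cells/well, treated 24 h, then Hoechst 33342 plus propidium iodide stain and high-content imaging.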

[1] = molecular target: ABC-C2 (multidrug resistance-associated protein 2) (Homo sapiens, UniProt Q92887); test: ABC transporter inhibition, ABC-C2; type: in vitro ADME; conditions: read-out: inhibition of ABC-C2
F508del-CFTR FRT cells = test: Transepithelial electrical conductance; type: cell-based; conditions: 24 hours, compared to VX-809 (1 μM)
In short: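 F508del-CFTR FRT cells on porous membranes were treated 24 h at 37°C, 5% CO2. Same saline both sides: 130 mM NaCl, 10 mM Na-Hepes pH 7.3, 10 mM glucose. TEER was read at baseline, after forskolin 20 μM + genistein 50 μM, then after PPQ102 30 μM, waiting 10 min per step. TEER values were converted to TEEC.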

P574H-CFTR = P574H-CFTR (Homo sapiens, UniProt P13569, P574H); test: Rescue of P574H-CFTR in FRT cells; type: cell-based; conditions: 37 °C or 32 °C
In short: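 FRT cells stably co-expressing P574H-CFTR and HS-YFP (H148Q/I152L), plated at 50,000/well. After a PBS wash, cells were stimulated 25 min with forskolin 20 μM plus VX-770 1 μM. Iodide solution was then injected (final I− 100 mM) and YFP fluorescence read at 500/535 nm ex/em. Values were normalized to initial background-subtracted fluorescence. I− influx rate came from an exponential fit of the final 11 s.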

Chain of P574H-CFTR (P13569 whole entry P574H): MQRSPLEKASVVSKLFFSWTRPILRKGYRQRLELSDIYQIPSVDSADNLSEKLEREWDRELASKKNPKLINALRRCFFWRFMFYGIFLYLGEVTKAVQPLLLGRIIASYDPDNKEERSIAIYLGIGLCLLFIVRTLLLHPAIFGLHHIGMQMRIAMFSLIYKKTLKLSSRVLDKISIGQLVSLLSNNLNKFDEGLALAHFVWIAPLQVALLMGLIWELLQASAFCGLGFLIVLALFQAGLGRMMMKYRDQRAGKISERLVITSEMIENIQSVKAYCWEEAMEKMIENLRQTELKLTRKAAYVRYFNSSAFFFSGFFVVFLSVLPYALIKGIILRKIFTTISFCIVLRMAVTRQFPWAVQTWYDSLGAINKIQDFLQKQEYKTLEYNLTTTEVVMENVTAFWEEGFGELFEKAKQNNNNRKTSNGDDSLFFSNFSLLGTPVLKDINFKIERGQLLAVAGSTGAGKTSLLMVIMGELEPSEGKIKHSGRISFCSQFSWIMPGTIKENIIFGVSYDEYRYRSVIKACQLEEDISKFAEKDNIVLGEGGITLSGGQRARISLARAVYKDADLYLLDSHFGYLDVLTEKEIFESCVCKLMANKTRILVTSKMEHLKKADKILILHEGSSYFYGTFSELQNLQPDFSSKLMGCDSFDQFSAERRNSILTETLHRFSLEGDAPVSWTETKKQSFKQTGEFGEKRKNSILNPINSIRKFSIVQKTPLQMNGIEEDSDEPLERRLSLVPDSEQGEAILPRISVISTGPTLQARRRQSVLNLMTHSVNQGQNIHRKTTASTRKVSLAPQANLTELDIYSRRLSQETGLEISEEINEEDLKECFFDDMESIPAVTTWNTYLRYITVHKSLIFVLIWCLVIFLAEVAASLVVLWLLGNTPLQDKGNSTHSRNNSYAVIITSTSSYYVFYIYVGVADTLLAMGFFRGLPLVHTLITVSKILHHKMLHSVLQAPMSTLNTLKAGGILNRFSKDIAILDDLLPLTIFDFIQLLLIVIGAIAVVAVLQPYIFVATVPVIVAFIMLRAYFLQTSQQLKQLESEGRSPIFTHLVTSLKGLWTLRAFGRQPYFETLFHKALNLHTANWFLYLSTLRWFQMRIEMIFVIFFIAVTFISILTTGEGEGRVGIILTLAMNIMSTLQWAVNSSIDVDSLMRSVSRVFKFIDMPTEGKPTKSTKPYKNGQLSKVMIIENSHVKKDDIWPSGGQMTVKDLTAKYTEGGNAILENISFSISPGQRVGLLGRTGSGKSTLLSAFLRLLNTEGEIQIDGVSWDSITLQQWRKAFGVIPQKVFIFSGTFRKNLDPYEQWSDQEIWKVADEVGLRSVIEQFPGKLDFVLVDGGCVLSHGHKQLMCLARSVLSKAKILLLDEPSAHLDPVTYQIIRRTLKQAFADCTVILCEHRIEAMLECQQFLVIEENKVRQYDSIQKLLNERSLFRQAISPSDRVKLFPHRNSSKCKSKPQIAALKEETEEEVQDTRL
Chain of ABC-C2 (multidrug resistance-associated protein 2) (Q92887 whole entry, species assumed): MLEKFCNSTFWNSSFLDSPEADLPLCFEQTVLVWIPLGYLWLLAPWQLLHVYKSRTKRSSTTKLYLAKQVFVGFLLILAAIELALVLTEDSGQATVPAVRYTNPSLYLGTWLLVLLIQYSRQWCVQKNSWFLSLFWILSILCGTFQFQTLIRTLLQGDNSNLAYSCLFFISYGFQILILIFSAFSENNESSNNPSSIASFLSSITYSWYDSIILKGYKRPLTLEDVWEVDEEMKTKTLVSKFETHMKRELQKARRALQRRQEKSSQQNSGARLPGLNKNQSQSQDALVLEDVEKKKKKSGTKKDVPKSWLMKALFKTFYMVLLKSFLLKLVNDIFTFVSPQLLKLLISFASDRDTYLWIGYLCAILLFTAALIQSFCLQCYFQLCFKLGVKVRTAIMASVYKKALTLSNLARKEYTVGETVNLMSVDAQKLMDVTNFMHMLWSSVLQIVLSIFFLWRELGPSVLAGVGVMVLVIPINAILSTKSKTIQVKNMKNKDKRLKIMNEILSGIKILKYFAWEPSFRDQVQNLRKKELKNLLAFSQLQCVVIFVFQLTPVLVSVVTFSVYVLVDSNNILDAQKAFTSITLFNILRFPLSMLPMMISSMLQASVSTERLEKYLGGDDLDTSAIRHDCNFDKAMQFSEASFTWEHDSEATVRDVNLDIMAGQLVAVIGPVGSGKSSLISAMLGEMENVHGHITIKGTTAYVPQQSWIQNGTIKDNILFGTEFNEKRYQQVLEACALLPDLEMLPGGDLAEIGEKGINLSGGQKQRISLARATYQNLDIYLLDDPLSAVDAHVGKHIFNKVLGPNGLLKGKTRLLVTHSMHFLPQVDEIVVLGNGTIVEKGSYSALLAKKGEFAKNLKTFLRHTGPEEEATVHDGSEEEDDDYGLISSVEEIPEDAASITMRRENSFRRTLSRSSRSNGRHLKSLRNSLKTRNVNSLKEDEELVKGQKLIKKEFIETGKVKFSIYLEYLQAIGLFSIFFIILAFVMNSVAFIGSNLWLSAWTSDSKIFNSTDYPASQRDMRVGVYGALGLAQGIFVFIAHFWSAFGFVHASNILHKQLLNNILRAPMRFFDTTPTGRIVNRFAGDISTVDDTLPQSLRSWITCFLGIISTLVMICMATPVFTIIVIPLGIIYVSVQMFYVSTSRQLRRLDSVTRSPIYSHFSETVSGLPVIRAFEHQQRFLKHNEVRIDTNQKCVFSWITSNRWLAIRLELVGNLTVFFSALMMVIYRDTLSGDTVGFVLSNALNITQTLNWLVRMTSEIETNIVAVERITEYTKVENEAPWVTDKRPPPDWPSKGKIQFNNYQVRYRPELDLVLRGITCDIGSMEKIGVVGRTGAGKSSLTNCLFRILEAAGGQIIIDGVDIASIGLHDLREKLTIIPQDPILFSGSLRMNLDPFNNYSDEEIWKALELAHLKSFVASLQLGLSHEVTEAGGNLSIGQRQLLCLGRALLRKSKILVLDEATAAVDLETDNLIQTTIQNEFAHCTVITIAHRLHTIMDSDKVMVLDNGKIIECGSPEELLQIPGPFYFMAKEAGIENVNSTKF

CN(C(=O)c1cccc(-n2nc(C(F)(F)F)c3c2[C@@H](Oc2ccc(C(=O)O)cc2)CCC3)c1)c1ccc2c(c1)OC(F)(F)O2 [ARN23765]
effect on cell viability (CFBE41o− cells): did not impair cell proliferation nor caused cell toxicity
inhibition at 10 µM [1]: 27%
correction of F508del-CFTR, ∆TEEC (F508del-CFTR FRT cells): high potency and efficacy
P574H-CFTR function (P574H-CFTR): improves the function of P574H-CFTR, particularly in combination with low temperature
